In ChEMBL document CHEMBL2203171, “The use of small molecule probes to study spatially separated stimulus-induced signaling pathways” (Bioorg Med Chem Lett, 2012):
Activity calls are given as the source filed them. The calls are words filed in the database; no cut-off is given here.

Legend:
Format in all cases: cell-based
[1] = target: T1, Inhibitor of nuclear factor kappa-B kinase subunit beta (Mus musculus) (UniProt O88351); assay: Inhibition of IKKbeta in C57BL/6 mouse BMDM cells assessed as inhibition of TNFalpha-induced MCP1 […] at 25 uM by Northern blot analysis
T1 sequence (whole entry): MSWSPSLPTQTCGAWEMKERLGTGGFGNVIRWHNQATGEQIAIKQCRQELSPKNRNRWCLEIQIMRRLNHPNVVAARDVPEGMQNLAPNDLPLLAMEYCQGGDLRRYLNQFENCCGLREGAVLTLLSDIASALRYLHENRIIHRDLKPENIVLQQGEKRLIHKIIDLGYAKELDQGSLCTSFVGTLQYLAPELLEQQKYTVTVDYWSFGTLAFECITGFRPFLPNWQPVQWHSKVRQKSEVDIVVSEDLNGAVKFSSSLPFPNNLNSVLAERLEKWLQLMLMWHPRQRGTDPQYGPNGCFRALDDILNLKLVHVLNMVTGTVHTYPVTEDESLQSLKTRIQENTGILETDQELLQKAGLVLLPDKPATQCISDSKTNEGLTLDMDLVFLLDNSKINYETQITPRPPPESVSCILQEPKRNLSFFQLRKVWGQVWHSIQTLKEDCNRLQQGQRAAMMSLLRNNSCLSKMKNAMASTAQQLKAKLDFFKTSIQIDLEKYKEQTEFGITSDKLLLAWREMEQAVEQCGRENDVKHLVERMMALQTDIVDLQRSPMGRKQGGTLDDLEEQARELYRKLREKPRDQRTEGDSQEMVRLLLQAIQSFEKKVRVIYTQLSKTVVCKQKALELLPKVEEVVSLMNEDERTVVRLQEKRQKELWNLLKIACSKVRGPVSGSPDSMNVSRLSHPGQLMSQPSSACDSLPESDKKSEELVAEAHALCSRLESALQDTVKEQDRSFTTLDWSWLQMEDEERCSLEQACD

[2] = target: T1, Inhibitor of nuclear factor kappa-B kinase subunit beta (Mus musculus); assay: Inhibition of IKKbeta in C57BL/6 mouse BMDM cells assessed as inhibition of LPS-induced MCP1 […] at 25 uM by Northern blot analysis
[3] = target: T1, Inhibitor of nuclear factor kappa-B kinase subunit beta (Mus musculus); assay: Inhibition of IKKbeta in C57BL/6 mouse BMDM cells assessed as inhibition of TNFalpha-induced IkappaBalpha degradation at 50 uM up to 90 mins by Western blot analysis
[4] = target: T2, Interleukin-1 receptor type 1 (Mus musculus) (UniProt P13504); assay: Inhibition of MyD88 recruitment to IL-1R in C57BL/6 mouse BMDM cells assessed as inhibition of IL-1-induced IkappaBalpha degradation up to 90 mins by Western blot analysis
T2 sequence (whole entry): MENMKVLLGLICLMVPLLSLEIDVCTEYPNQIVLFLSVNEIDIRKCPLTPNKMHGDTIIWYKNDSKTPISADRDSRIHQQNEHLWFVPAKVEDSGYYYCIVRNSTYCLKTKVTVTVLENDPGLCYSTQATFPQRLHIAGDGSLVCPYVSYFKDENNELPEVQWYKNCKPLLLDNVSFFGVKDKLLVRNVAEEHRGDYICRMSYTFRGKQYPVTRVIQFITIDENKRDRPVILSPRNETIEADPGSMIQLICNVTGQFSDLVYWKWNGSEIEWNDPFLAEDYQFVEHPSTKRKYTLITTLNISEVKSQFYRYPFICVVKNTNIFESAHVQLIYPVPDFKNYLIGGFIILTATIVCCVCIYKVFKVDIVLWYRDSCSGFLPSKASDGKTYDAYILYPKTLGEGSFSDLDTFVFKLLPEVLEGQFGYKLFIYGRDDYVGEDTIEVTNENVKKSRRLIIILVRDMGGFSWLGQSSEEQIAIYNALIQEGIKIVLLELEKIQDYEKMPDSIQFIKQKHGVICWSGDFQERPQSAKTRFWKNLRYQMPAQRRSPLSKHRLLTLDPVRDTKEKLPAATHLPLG
Outline: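 Bone marrow macrophages from C57BL/6 mice, grown in 70% growth medium (DMEM, 10% FBS) plus 30% L929-conditioned medium and given fresh medium 12-14 h before stimulation. Stimuli: IL-1 40 ng/ml, HKSA ~10^8 cfu/ml, pI:pC 50 μg/ml or CpG 10 μg/ml, ± compound at 10 μM (final) added from a 200x DMSO stock. IκBα and p38 profiled by immunoblot. Three independent experiments, quantitated and normalized.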

inhibition [1]: inactive
inhibition [2]: Active
inhibition [3]: inactive
inhibition [4]: Active
SMILES: O=C(CCCCCN1C(=O)C=CC1=O)Oc1ccc2cc(C(C(=O)NCc3ccccc3)N(C(=O)Cc3ccc4c(c3)OCO4)C3CC3)ccc2c1 (centres undefined)
